Data reported in ChEMBL document CHEMBL2040813, “4-Thiophenoxy-2-trichloromethyquinazolines display in vitro selective antiplasmodial activity against the human malaria parasite Plasmodium falciparum” (Bioorg Med Chem Lett, 2011).

Key:
Toxoplasma gondii = assay: Antimicrobial activity against tachyzoites of Toxoplasma gondii expressing PRU-beta-Gal gene infected in HFF after 72 hrs by colorimetric microtiter assay; format: functional, organism-based
[1] = Selectivity index, ratio of CC50 for human HepG2 cells to IC50 for chloroquine, pyrimethamine, and proguanil-resistant Plasmodium falciparum K1; format: functional
Outline: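 SI = HepG2 CC50 / K1 IC50. The read-out was MTT for 2 h, formazan dissolved in DMSO, A570 with 630 nm reference. Viability is expressed as % of untreated control, CC50 taken from the dose-response curve. The IC50 is from the SYBR Green K1 assay.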

[2] = Cytotoxicity against human HepG2 cells after 72 hrs by MTT assay; format: cell-based
Outline: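 Cells seeded in RPMI with 10% foetal bovine serum, L-glutamine, penicillin/streptomycin, 37 °C, 6% CO₂; after 24 h, compound dilutions added for 72 h. MTT (5 mg/mL in PBS) added 2 h at 37 °C, formazan dissolved in DMSO, absorbance 570 nm (reference 630 nm). Viability as percent of untreated cells; CC50 from dose–response curve; mean of three independent experiments.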

Plasmodium falciparum = assay: Antiplasmodial activity against chloroquine, pyrimethamine, and proguanil-resistant Plasmodium falciparum K1 infected in human A+ erythrocytes after 72 hrs by SYBR Green-I fluorescence-based method; format: functional, organism-based; conditions: K1, 72 h
Outline: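 Ring-stage cultures (5% sorbitol synchronised), maintained in A+ human erythrocytes with RPMI/HEPES/NaHCO3/10% A+ serum under 5% O2, 5% CO2. Assay at 2% haematocrit, 1% parasitaemia, graded compound concentrations, 72 h at 37 °C in triplicate. IC50 by nonlinear regression, mean of three independent experiments.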

| Structure (SMILES) | IC50 (Toxoplasma gondii) [µM] | Ratio CC50/IC50 [1] | CC50 at 72 h [2] [µM] | IC50 (Plasmodium falciparum) [µM] |
| --- | --- | --- | --- | --- |
| CCc1nc(N)nc(N)c1-c1ccc(Cl)cc1 [PYRIMETHAMINE] | 0.8 |  |  |  |
| Fc1ccc(Sc2nc(C(Cl)(Cl)Cl)nc3ccccc23)cc1 |  | >25 | > 30 | 1.2 |
| FC(F)(F)c1cccc(Sc2nc(C(Cl)(Cl)Cl)nc3ccccc23)c1 |  | 8 | 17.5 | 2.2 |
| FC(F)(F)c1ccc(Sc2nc(C(Cl)(Cl)Cl)nc3ccccc23)cc1 |  | 13 | 13 | 1 |
| C[C@H]1c2cccc(O)c2C(=O)C2=C(O)[C@]3(O)C(=O)C(C(N)=O)=C(O)[C@@H](N(C)C)[C@@H]3[C@@H](O)[C@@H]21.O [DOXYCYCLINE] |  | 4 |  | 5 |
| Fc1ccccc1Sc1nc(C(Cl)(Cl)Cl)nc2ccccc12 |  | 12.2 | 28 | 2.3 |
| Clc1nc(C(Cl)(Cl)Cl)nc2ccccc12 |  | >2.3 | > 125 |  |
| Clc1cccc(Sc2nc(C(Cl)(Cl)Cl)nc3ccccc23)c1 |  | 7.3 | 16 | 2.2 |
| ClC(Cl)(Cl)c1nc(Sc2ccccc2)c2ccccc2n1 |  | 18.4 | 35 | 1.9 |
| Clc1ccc(Sc2ncnc3ccccc23)cc1 |  | 3.8 | 16.7 | 4.4 |
| FC(F)(F)c1ccccc1Sc1nc(C(Cl)(Cl)Cl)nc2ccccc12 |  | 11.2 | 28 | 2.5 |
| Cc1cccc(Sc2nc(C(Cl)(Cl)Cl)nc3ccccc23)c1 |  | 18.4 | 35 | 1.9 |
| Clc1ccccc1Sc1nc(C(Cl)(Cl)Cl)nc2ccccc12 |  | 9.3 | 26 | 2.8 |
| Cc1ccc(Sc2nc(C(Cl)(Cl)Cl)nc3ccccc23)cc1 |  | >19 | > 30 | 1.6 |
| Fc1cccc(Sc2nc(C(Cl)(Cl)Cl)nc3ccccc23)c1 |  | 8.2 | 15.5 | 1.9 |
| COc1ccccc1Sc1nc(C(Cl)(Cl)Cl)nc2ccccc12 |  | 8.2 | 32 | 3.9 |
| COc1cccc(Sc2nc(C(Cl)(Cl)Cl)nc3ccccc23)c1 |  | 6 | 12 | 2 |
| FC(F)(F)c1nc(Sc2ccc(Cl)cc2)c2ccccc2n1 |  |  | > 15 | > 15 |
| COc1ccc(Sc2nc(C(Cl)(Cl)Cl)nc3ccccc23)cc1 |  | >3.2 | > 8 | 2.5 |
| Clc1ccc(Sc2nc(C(Cl)(Cl)Cl)nc3ccccc23)c(Cl)c1 |  | 12.1 | 18.2 | 1.5 |
| Cc1ccccc1Sc1nc(C(Cl)(Cl)Cl)nc2ccccc12 |  | 7.4 | 52 | 7 |
